UPR XBP1 act: activators of adaptive XBP1 UPR arm, primary screen, cell-based, CHO-XBP1 luciferase reporter, luminescence, uHTS | IRE1-XBP1 UPR activation; percent of tunicamycin response, DMSO as zero | activation, % at 20 µM | actives 0.33% (n = 330,000);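 active = versus positive control, 20 µM dose yields 30% or more activation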
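assay system = CHO-XBP1 luciferase reporter cells | amount = 1000 cells/well | buffer or medium = F12 plus 10% FBS | compound dosing = single point, 20 µM final compound, 1% DMSO | incubation = 16-18 h cell attachment at 37 °C, then 6 h compound exposure | detection = Steady-Glo luminescence read | controls = tunicamycin 10 µg/mL and vehicle-only wells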
CHOP inh: inhibitors of CHOP promoter induction, primary screen, cell-based, unfolded protein response, luciferase reporter. actives 3.8% (n = 220,000). inhibition, % at 10 µM. CHO-K1 CHOP-promoter luciferase, tunicamycin-induced, 15-18 h;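 active = compounds that reduced the stress-induced luciferase reporter signal by more than about 70% of percent inhibition, limit read from the data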
697 NFkB inh: inhibitors of PMA/ionomycin-induced NF-kB reporter, 697 cells, primary screen, B-cell NF-kB inhibitor project, cell-based, luminescence, uHTS. 697 B-cell NF-kB luciferase reporter, 16 h. inhibition, % at 4 µM. actives 0.33% (n = 330,000). AID 435022, 2010; in the data active = inhibition above about 35%
Jurkat NFkB inh: inhibitors of induced NF-kB luciferase reporter, primary screen, TCR NF-kB activation inhibitor project, cell-based, luminescence, uHTS. Jurkat, PMA/ionomycin-induced NF-kB luciferase reporter. inhibition, % at 4 µM. actives 0.53% (n = 330,000); in the data active = inhibition above about 50%
CHOP UPR activ: activators of apoptotic CHOP UPR arm, primary screen, cell-based, CHO-CHOP luciferase reporter, luminescence, uHTS | activation, % at 10 µM | actives 0.34% (n = 330,000) | UPR activation; percent of tunicamycin response over DMSO baseline;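 active = at 10 µM dose, activation of 40% or more, normalized to positive control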
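Evaluation: % reporter activation, DMSO baseline versus tunicamycin full activation; System: CHO-CHOP luciferase reporter cell line; Input: 500 cells/well; Incubation: 6 h compound treatment, 37 °C; Measured by: Steady-Glo luciferase luminescence; Dosing: one dose, 10 µM in 0.5% DMSO; Buffer or medium: F12 medium, 10% FBS; Benchmarks: positive tunicamycin 10 µg/mL, negative DMSO alone.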
Gli-Sufu block: Gli-Sufu pathway antagonists, primary screen, luciferase luminescence, Sufu-KO-LIGHT cells, uHTS | Sufu-KO-LIGHT fibroblasts, Gli luciferase reporter luminescence | inhibition, % at 5 µM | actives 0.74% (n = 340,000) | AID 588413, 2011;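 active = inhibition above about 55%, limit read from the data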
Gli-Sufu confirm: Gli-SUFU pathway antagonists, confirmation, single concentration, luciferase luminescence, Sufu-KO-LIGHT cells | inhibition, % at 5 µM | Gli luciferase reporter | actives 40% (n = 2,500) | shares compounds with Gli-Sufu block;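 active = mean inhibition at 5 µM reaching about 45%, limit read from the data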
SufuKO cytotox: cytotoxicity in Sufu-KO-LIGHT cells, confirmation, cytotoxicity control for Gli-SUFU antagonist project, cell-based, ATP luminescence, single concentration | actives 32% (n = 2,500) | cytotoxicity, % at 5 µM | shares compounds with Gli-Sufu block | AID 651994, 2013;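 active = mean cytotoxicity at 5 µM above about 25%, limit read from the data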;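 note: cells exposed to compound overnight for roughly 16 to 18 hours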
Wnt3a counter: Wnt3a reporter signal inhibition, confirmation, counter-screen for Gli-SUFU antagonist project, Wnt-LIGHT cells, luminescence, single concentration; inhibition, % at 6.25 µM; actives 20% (n = 2,500); Wnt3a-driven luciferase reporter; AID 651995, 2013; shares compounds with Gli-Sufu block;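 active = mean inhibition above about 25%, limit read from the data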
Hits are given with their value; . = inactive; / = no result shown. Most compounds without a hit are left out; they make up all but 3.9% or so of the library.

SMILES | UPR XBP1 act | CHOP inh | 697 NFkB inh | Jurkat NFkB inh | CHOP UPR activ | Gli-Sufu block | Gli-Sufu confirm | SufuKO cytotox | Wnt3a counter
Cc1ccccc1NC(=O)NCCCCc1ccccc1 | . | / | . | . | . | 96.0 | . | . | .
Cc1nn(C(=O)c2ccco2)c(C)c1Sc1ccc(Br)cc1 | . | . | . | . | . | . | / | / | /
OC(COCc1ccc(Cl)cc1)CN1CCCCC1 (stereo not drawn) | . | / | . | . | . | . | / | / | /
CCCc1cc(C(=O)N/N=C/c2ccc(C)o2)c2ccccc2n1 | . | . | . | . | . | . | / | / | /
CC(C)(C)c1ccc(CN2C3=NCCCN3c3ccccc32)cc1 | . | . | . | . | . | 69 | 60 | . | .
O=C(N/N=C/c1c(F)cccc1Cl)C(=O)N1CCCCCC1 | . | / | . | . | . | . | / | / | /
Nn1c(CSc2nc3ccccc3o2)nnc1CSc1nc2ccccc2o1 | . | . | . | . | . | 94 | . | . | .
COc1ccc(NC(=O)Nc2ccc(N(C)C)cc2)cc1 | . | . | . | . | . | . | / | / | /
Cc1ccc(-c2nc(NC(=O)CSc3ccc4ccccc4n3)ns2)cc1 | . | . | . | . | . | . | / | / | /
Cc1cccc(C)c1NC(=S)N(CCN1CCCCCC1)Cc1ccco1 | . | . | . | . | . | . | . | . | .
COc1ccc(NC(=O)C2CCN(S(=O)(=O)c3cccc4nonc34)CC2)cc1OC | . | / | . | . | . | . | / | / | /
Cc1cc(C(=O)N2CCN(c3ccccc3Cl)CC2)c(C)o1 | . | / | . | . | . | . | / | / | /
Cc1cc(=O)oc(C)c1C(=O)NCCN1CCOCC1 | . | . | . | . | . | 72 | . | . | 25
CCC(C(=O)NCCN1CCOCC1)n1nc(C)n2c(cc3sccc32)c1=O (stereo not drawn) | . | / | . | . | . | . | / | / | /
O=C(CCCCCn1c(=S)[nH]c2ccc(N3CCOCC3)cc2c1=O)NCc1ccc(Cl)cc1 | . | . | . | . | . | 82.6 | . | . | .
COc1ccc(-c2noc(CN3CCN(c4ccccc4F)CC3)n2)cc1OC | . | . | . | . | . | . | / | / | /
Cc1nc2ccccc2c2oc(C(=O)N3CCN(C4CCCCC4)CC3)cc12 | . | . | . | . | . | . | 46.1 | . | .
CC1(C)CC(=O)c2cnc(N3CCc4ccccc4C3)nc2C1 | . | . | . | . | . | . | / | / | /
COCc1cc(CN(C)C(=O)c2oc3c(F)cccc3c2C)[nH]n1 | . | / | . | . | . | . | / | / | /
COc1ccc(CCNc2ccc(S(N)(=O)=O)cn2)cc1 | . | / | . | . | . | . | . | . | .
CCn1c(O)c(N=NC(=O)CNC(=O)Cc2ccccc2)c2ccccc21 | . | / | . | . | . | . | / | / | /
Cc1ccc(NC(=O)CNCc2ccccc2Cl)cc1S(=O)(=O)N(C)C | . | / | . | . | . | . | / | / | /
CC(C)(C)c1cc(OC(=O)C2CCCC2)ccc1O | . | / | . | . | . | . | / | / | /
CCn1cc(C(=O)NCCc2ccc(OC)c(OC)c2)c(=O)c2cc(S(=O)(=O)N3CCOCC3)ccc21 | . | / | . | . | . | . | / | / | /
COc1ccc(/C=N/NC(=O)c2nc(-c3ccccc3)cc(-c3ccccc3)n2)cc1O | . | . | . | . | . | 55 | . | . | .
SMILES | UPR XBP1 act | CHOP inh | 697 NFkB inh | Jurkat NFkB inh | CHOP UPR activ | Gli-Sufu block | Gli-Sufu confirm | SufuKO cytotox | Wnt3a counter
Cc1ccc(C)c(N/C(N)=N/c2nc(C)cc(C)n2)c1 | . | . | . | . | . | . | / | / | /
CC(=O)Nc1ccc(NS(=O)(=O)c2ccc(CN3C(=O)c4cccnc4C3=O)cc2)cc1 | . | / | . | . | . | . | / | / | /
Cc1ccn(CCSCC(=O)O)n1 | . | . | . | . | . | . | . | . | .
OC(CN1CCN(c2cccc(Cl)c2)CC1)c1ccc(F)cc1 (stereo not drawn) | . | / | . | . | . | 69 | . | . | .
COc1ccc2[nH]c(=O)c(CN(C(=O)c3cccnc3)c3ccc(C)cc3)cc2c1 | . | . | . | . | . | 82.7 | . | . | .
CCOC(=O)c1c(NC(=O)C[n+]2ccc(Cc3ccccc3)cc2)sc(C)c1C | . | . | . | . | . | . | . | . | .
COC(=O)c1c(NC(=O)CSc2ncnc3c2cnn3-c2ccccc2Cl)sc2c1CCCC2 | . | . | . | . | . | . | / | / | /
CC(Nn1cnnc1)c1cc(Cl)ccc1O (stereo not drawn) | . | . | . | . | . | 98 | . | . | .
COc1cc(OC)cc(C(=O)N2CC(=O)Nc3ccccc32)c1 | . | / | . | . | . | . | . | 48 | .
NC(=O)c1ccc(N2CCCCC2)c(N2C(=O)C3CC=CCC3C2=O)c1 (stereo not drawn) | . | . | . | . | . | . | . | . | .
Cc1cc2cc(CN(CC3CCCO3)C(=S)Nc3ccccc3)c(=O)[nH]c2cc1C (stereo not drawn) | . | . | . | . | . | 62.8 | 79.9 | 50.4 | .
N#Cc1ccc(OCC(=O)Nc2ccccc2NS(=O)(=O)c2cccs2)cc1 | . | . | . | . | . | . | . | . | .
O=C(CCc1nc2ccccc2c(=O)[nH]1)NNC(=O)COc1cccc(F)c1 | . | / | . | . | . | . | / | / | /
COc1cc(OC)c(OC)cc1/C=N/n1c(COc2ccccc2)n[nH]c1=S | . | / | . | . | . | 57 | . | . | .
CCOC(=O)C(C(=O)OCC)C(C)(C)/C(C)=N\Nc1ccc([N+](=O)[O-])cc1[N+](=O)[O-] | . | . | . | . | . | . | . | 29 | 69
S=c1cn[nH]c2ccccc12 | / | / | / | / | / | . | / | / | /
